Laboratory results from ChEMBL document CHEMBL1124089, “Binaltorphimine-related bivalent ligands and their kappa opioid receptor antagonist selectivity” (J Med Chem, 1988).

Experiments:
[1] = Ratio of IC50 morphine and antagonist binding to opioid receptor
[2] = molecular target: Delta-type opioid receptor (Mus musculus) (UniProt P32300); assay: Ratio of IC50 DADLE and antagonist binding to delta opioid receptor
[3] = molecular target: Mu-type opioid receptor (Cavia porcellus) (UniProt P97266); settings: 100 nM
Sequence of Mu-type opioid receptor (Cavia porcellus) (P97266 whole entry): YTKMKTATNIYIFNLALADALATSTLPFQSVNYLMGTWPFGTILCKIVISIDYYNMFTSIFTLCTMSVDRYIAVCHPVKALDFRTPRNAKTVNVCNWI

[4] = molecular target: T1, Opioid receptor (mu and kappa) (Cavia porcellus) (UniProt P41144+P97266); assay: Ratio of antagonistic activity for mu and kappa receptors; assay type: functional
T1 sequence (P41144 whole entry, looked up): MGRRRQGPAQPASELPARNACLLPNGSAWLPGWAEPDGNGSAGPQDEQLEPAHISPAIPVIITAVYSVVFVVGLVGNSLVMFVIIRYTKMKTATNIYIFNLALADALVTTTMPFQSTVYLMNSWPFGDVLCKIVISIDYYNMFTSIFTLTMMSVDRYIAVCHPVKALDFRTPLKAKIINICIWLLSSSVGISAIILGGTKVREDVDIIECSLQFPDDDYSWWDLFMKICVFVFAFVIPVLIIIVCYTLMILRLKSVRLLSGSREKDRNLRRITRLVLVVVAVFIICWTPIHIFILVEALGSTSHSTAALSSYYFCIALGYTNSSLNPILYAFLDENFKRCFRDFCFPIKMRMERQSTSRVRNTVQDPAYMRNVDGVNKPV
T1 sequence (P97266 whole entry, looked up): as the sequence (P97266 whole entry) above
Procedure, shortened: (§1)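 Selectivity ratios mu/kappa and delta/kappa calculated from Ke values; Ke = [antagonist]/(IC50 ratio − 1), using ethylketazocine (kappa) and morphine (mu) in GPI and DADLE (delta) in MVD.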

[5] = molecular target: Kappa-type opioid receptor (Cavia porcellus) (UniProt P41144); assay: Antagonistic activity for Opioid receptor kappa 1 of guinea pig ileal longitudinal muscle at 100 nM; assay type: functional
Sequence of Kappa-type opioid receptor (Cavia porcellus) (P41144 whole entry): as the sequence (P41144 whole entry, looked up) above

[6] = molecular target: Delta-type opioid receptor (Mus musculus) (UniProt P32300); settings: Vas deferens, 20 nM
[7] = molecular target: T1, Opioid receptor (mu and kappa) (Cavia porcellus); assay: Ratio of IC50 ethylketazocine and antagonist binding to opioid receptor; assay type: protein assay
[8] = Ratio of antagonistic activity for delta and kappa receptors; assay type: functional; procedure, shortened: as §1
[9] = molecular target: Mu-type opioid receptor (Cavia porcellus) (UniProt P97266); settings: 20 nM
[10] = molecular target: Delta-type opioid receptor (Mus musculus) (UniProt P32300); settings: Vas deferens, 200 nM
[11] = molecular target: Kappa-type opioid receptor (Cavia porcellus) (UniProt P41144); assay: Antagonistic activity for Opioid receptor kappa 1 in guinea pig ileal longitudinal muscle at 200 nM; assay type: functional
[12] = molecular target: Mu-type opioid receptor (Cavia porcellus) (UniProt P97266); assay: Antagonistic activity for Opioid receptor mu 1 in guinea pig ileal longitudinal muscle at 200 nM; assay type: functional
[13] = molecular target: Delta-type opioid receptor (Mus musculus) (UniProt P32300); assay: Antagonistic activity for Opioid receptor delta 1 in mouse vas deferens at 200 nM; assay type: functional, tissue-based
[14] = molecular target: T2, Opioid receptor (mu and kappa) (Cavia porcellus, UniProt P41144+P97266); assay: Agonistic activity in guinea pig ileal longitudinal muscle; assay type: functional, tissue-based, Muscle tissue
[15] = molecular target: Delta-type opioid receptor (Mus musculus, UniProt P32300); assay: Agonistic activity in mouse vas deferens; assay type: functional, tissue-based
Sequence of Delta-type opioid receptor (P32300 whole entry): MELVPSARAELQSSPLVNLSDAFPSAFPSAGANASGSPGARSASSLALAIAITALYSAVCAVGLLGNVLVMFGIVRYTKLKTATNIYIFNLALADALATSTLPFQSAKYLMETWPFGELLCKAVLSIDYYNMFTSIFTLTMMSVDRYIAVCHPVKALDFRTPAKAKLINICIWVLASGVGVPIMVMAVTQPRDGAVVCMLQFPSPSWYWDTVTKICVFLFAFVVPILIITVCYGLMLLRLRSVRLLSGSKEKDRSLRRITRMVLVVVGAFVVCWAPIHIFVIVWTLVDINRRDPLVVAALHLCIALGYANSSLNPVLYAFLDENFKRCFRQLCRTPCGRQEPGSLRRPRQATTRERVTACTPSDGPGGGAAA

[16] = molecular target: Mu-type opioid receptor (Cavia porcellus) (UniProt P97266); assay: Antagonistic activity for Opioid receptor mu 1 in guinea pig ileal longitudinal muscle at 100 nM; assay type: functional
[17] = molecular target: Delta-type opioid receptor (Mus musculus) (UniProt P32300); assay: Antagonistic activity for Opioid receptor delta 1 in mouse vas deferens preparation at 100 nM; assay type: functional
[18] = molecular target: T2, Opioid receptor (mu and kappa); assay: Agonistic activity in guinea pig ileal longitudinal muscle after beta-FNA (200 nM) 60 min treatment; assay type: functional, tissue-based, Muscle tissue
Procedure, shortened: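 GPI pretreated with beta-FNA so that functional mu receptors are absent; agonist IC50 determined in this tissue and compared with IC50 in untreated GPI.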

[19] = molecular target: Kappa-type opioid receptor (Cavia porcellus) (UniProt P41144); assay: Antagonistic activity for Opioid receptor kappa 1 in guinea pig ileal longitudinal muscle at 20 nM; assay type: functional
[20] = molecular target: Delta-type opioid receptor (Mus musculus) (UniProt P32300); assay: Ratio of IC50 DADLE and antagonist binding to delta opioid receptor; Not calculated

Sequence of Delta-type opioid receptor (Mus musculus) (P32300 whole entry): as above

Row | SMILES | Ratio [1] | Ratio [2] | Selectivity ratio [4] | Ke [5] [nM] | Ratio [7] | Selectivity ratio [8] | IC50 [14] [nM] | IC50 [15] [nM] | other results
1 | Cn1c2c(c3c1[C@@H]1Oc4c(O)ccc5c4[C@@]14CCN(CC1CC1)[C@H](C5)[C@]4(O)C3)C[C@@]1(O)[C@H]3Cc4ccc(O)c5c4[C@@]1(CCN3CC1CC1)[C@H]2O5 | 2.8 | 4.5 | 79 | 0.14 | 148 | 41 | – | – | Ke [3]: 11 nM; Ke [6]: 5.7 nM
2 | Oc1ccc2c3c1O[C@H]1c4[nH]c5c(c4C[C@@]4(O)[C@@H](C2)N(CC2CC2)CC[C@]314)C[C@@]1(O)[C@H]2Cc3ccc(O)c4c3[C@@]1(CCN2CC1CC1)[C@H]5O4 | 2.6 | 2 | 32 | 0.41 | 49.1 | 49 | – | – | Ke [9]: 13 nM; Ke [10]: 20 nM
3 | COc1ccc2c3c1O[C@H]1c4[nH]c5c(c4C[C@@]4(O)[C@@H](C2)N(CC2CC2)CC[C@]314)C[C@@]1(O)[C@H]2Cc3ccc(O)c4c3[C@@]1(CCN2CC1CC1)[C@H]5O4 | 6.3 | 5.4 | 29 | – | 153 | 35 | – | – | Ke [11]: 1.3 nM; Ke [12]: 38 nM; Ke [13]: 45 nM
4 | COc1ccc2c3c1O[C@H]1c4[nH]c5c(c4C[C@H]4[C@@H](C2)N(C)CC[C@]314)C[C@H]1[C@H]2Cc3ccc(OC)c4c3[C@@]1(CCN2C)[C@H]5O4 | 0.51 | 0.93 | – | – | 0.43 | – | 330 | 1000 | –
5 | Oc1ccc2c3c1O[C@H]1c4[nH]ccc4C[C@@]4(O)[C@@H](C2)N(CC2CC2)CC[C@]314 | 155 | 32.3 | 0.3 | 2.1 | 49.5 | 1.5 | – | – | Ke [16]: 0.65 nM; Ke [17]: 3.2 nM
6 | CN1CC[C@]23c4c5ccc(O)c4O[C@H]2c2[nH]c4c(c2C[C@H]3[C@H]1C5)C[C@H]1[C@H]2Cc3ccc(O)c5c3[C@@]1(CCN2C)[C@H]4O5 | 0.68 | 0.85 | – | – | 0.79 | – | 53 | 52 | –
7 | CN1CC[C@]23c4c5ccc(O)c4O[C@H]2c2[nH]c4c(c2C[C@@]3(O)[C@H]1C5)C[C@@]1(O)[C@H]2Cc3ccc(O)c5c3[C@@]1(CCN2C)[C@H]4O5 | 0.88 | 1.1 | – | – | 1.6 | – | 250 | 170 | IC50 [18]: 2630 nM
8 | COc1ccc2c3c1O[C@H]1c4[nH]c5c(c4C[C@@]4(O)[C@@H](C2)N(CC2CC2)CC[C@]314)C[C@@]1(O)[C@H]2Cc3ccc(OC)c4c3[C@@]1(CCN2CC1CC1)[C@H]5O4 | 0.8 | 0.6 | – | – | 3.8 | – | – | – | Ke [19]: 7.1 nM
9 | CC(=O)Oc1ccc2c3c1O[C@H]1c4[nH]c5c(c4C[C@@]4(OC(C)=O)[C@@H](C2)N(CC2CC2)CC[C@]314)C[C@@]1(OC(C)=O)[C@H]2Cc3ccc(OC(C)=O)c4c3[C@@]1(CCN2CC1CC1)[C@H]5O4 | 1.2 | – | – | – | 1.6 | – | – | – | Ratio [20]: 1.4
10 | CC(=O)O[C@@]12Cc3c([nH]c4c3C[C@@]3(OC(C)=O)[C@H]5Cc6ccc(O)c7c6[C@@]3(CCN5CC3CC3)[C@H]4O7)[C@@H]3Oc4c(O)ccc5c4[C@@]31CCN(CC1CC1)[C@@H]2C5 | 3.4 | 9.2 | 111 | 0.38 | 261 | 32 | – | – | Ke [16]: 42 nM; Ke [17]: 12 nM
